In ChEMBL document CHEMBL1122138, “Fluorinated retinoic acids and their analogues. 3. Synthesis and biological activity of aromatic 6-fluoro analogues” (1982):

Tests used:
Assay type in all cases: functional
Mus musculus [1] = species on record: Mus musculus; assay: Hypervitaminosis A dose, a measure of toxicity, in mice was determined
Method in brief: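 Mice received retinoid suspended in water with 0.1% carboxymethylcellulose and 0.01% Triton X-100. Dosing was ip daily Mon–Fri in week 1 and Mon–Thu in week 2. Symptoms were scored one day after the last injection: weight loss, skin redness/scaling, hair loss, nose/mouth mucosal changes, bone fractures. The value is the lowest daily dose at which 2 of 3 mice show one or more symptoms.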

Mus musculus [2] = assay: Antipapilloma activity was measured in mice as percentage effect by ip administration at the dose of 80 mg/kg/day.; details: route intraperitoneal
Mus musculus [3] = assay: Antipapilloma activity was measured in mice as percentage effect by ip administration at the dose of 20 mg/kg/day.; details: route intraperitoneal
Mus musculus [4] = assay: Antipapilloma activity was measured in mice as percentage effect by ip administration at the dose of 10 mg/kg/day.; details: route intraperitoneal
Mus musculus [5] = assay: Antipapilloma activity was measured in mice as percentage effect by ip administration at the dose of 40 mg/kg/day.; details: route intraperitoneal
Mus musculus [6] = assay: Antipapilloma activity was measured in mice as percentage effect by ip administration at the dose of 5 mg/kg/day.; details: route intraperitoneal

Compound	Dose (Mus musculus [1]) [mg/kg]	Effect (Mus musculus [2]) [%]	Effect (Mus musculus [3]) [%]	Effect (Mus musculus [4]) [%]	Effect (Mus musculus [5]) [%]	Effect (Mus musculus [6]) [%]
COC(=O)/C=C(C)/C=C/C(F)=C(C)/C=C/c1c(Cl)cc(OC)c(C)c1Cl	200	-64				
COC(=O)/C=C(C)/C=C/C(F)=C(C)/C=C/c1c(C)cc(OC)c(C)c1Cl	50		-56			
COC(=O)/C=C(C)/C=C/C(F)=C(C)/C=C/c1c(C)cc(OC)c(C)c1C	50		-60	-35	-79	-28
COC(=O)/C=C(C)/C=C/C(F)=C(C)/C=C/c1c(Cl)cc(OC)c(Cl)c1Cl	>200	-58				
COC(=O)/C=C(C)/C=C/C(F)=C(C)/C=C/c1c(Cl)cc(OC)c(C)c1C	200				-41	
COC(=O)/C=C(C)/C=C/C(F)=C(C)/C=C/c1c(C)cc(C)c(Cl)c1C	200	-48				
